Assays:
[1] = organism: Rattus norvegicus; test: Percent residual insulin release in rat pancreatic islets upon incubation with the compound (10 uM) at 37 degree C for 90 mins; format: functional
In short: (§1)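 Islets isolated by collagenase digestion from fed Wistar rats (180–220 g); groups of 10 preincubated 30 min at 37 °C in bicarbonate-buffered salt medium with 2.8 mM glucose and 0.5% albumin, gassed O2/CO2 95:5. Then incubated 90 min at 37 °C with 16.7 mM glucose plus drug. Insulin measured by radioimmunoassay; release expressed as % of drug-free 16.7 mM glucose control. IC50 estimated.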

[2] = organism: Rattus norvegicus; test: Ratio of EC50 required to relax KCl induced rat aorta ring contractions to that of IC50 required to inhibit insulin release in rat pancreatic islets; format: functional
[3] = organism: Rattus norvegicus; test: Concentration required to relax KCl induced rat aorta ring contractions by 50% upon incubation with the compound at 37 degree C for 90 mins; format: functional, organism-based; conditions: 1.5 h
In short: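 Endothelium-denuded transverse aortic rings (3–4 mm) from fed Wistar rats (180–220 g); isometric tension recorded by force transducer. After 60 min equilibration, rings contracted with 30 mM KCl; at stable tension, drug added cumulatively until maximal relaxation or 0.3 mM. Relaxation expressed as % of KCl contraction; EC50 taken from dose–response curves; mean ± SEM (n).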

[4] = organism: Rattus norvegicus; test: Percent residual insulin release in rat pancreatic islets upon incubation with the compound (0.1 uM) at 37 degree C for 90 mins; format: functional; in short: as §1
[5] = organism: Rattus norvegicus; test: Percent residual insulin release in rat pancreatic islets upon incubation with the compound (1 uM) at 37 degree C for 90 mins; format: functional; in short: as §1
[6] = organism: Rattus norvegicus; test: Concentration required to inhibit insulin release in rat pancreatic islets by 50% upon incubation with the compound at 37 degree C for 90 mins; format: functional, organism-based; conditions: 1.5 h; in short: as §1
[7] = organism: Rattus norvegicus; test: Percent residual insulin release in rat pancreatic islets upon incubation with the compound (50 uM) at 37 degree C for 90 mins; format: functional; in short: as §1

Row | SMILES | Release [1] | Selectivity [2] | EC50 [3] | Release [4] | Release [5] | IC50 [6] | Release [7]
1 | O=S1(=O)N=C(NC2CCC2)Nc2cc(Cl)c(F)cc21 | 12.8% | 173.5 | 39.9 µM | 74.5% | 15.3% | 0.23 µM | –
2 | CCNC1=NS(=O)(=O)c2cc(OC)c(Cl)cc2N1 | 7.2% | 16.9 | 8.1 µM | 85.3% | 38% | 0.48 µM | –
3 | CC(C)NC1=NS(=O)(=O)c2cc(F)c(Cl)cc2N1 | 7% | 259.4 | 41.5 µM | 64.4% | 5.7% | 0.16 µM | –
4 | CCCCCCNC1=NS(=O)(=O)c2cc(Cl)c(Cl)cc2N1 | 95.2% | – | > 300 µM | – | – | – | –
5 | O=S1(=O)NC(NC2CC2)=Nc2cc(Cl)c(Cl)cc21 | 17.6% | >9 | > 30 µM | – | 92.5% | 3.34 µM | –
6 | CC(C)NC1=NS(=O)(=O)c2cc(F)c(NC(C)C)cc2N1 | – | – | > 200 µM | – | – | – | 70.1%
7 | CC(C)NC1=NS(=O)(=O)c2cc(Br)ccc2N1 | 8.1% | 10.2 | 4.8 µM | 91% | 34.9% | 0.47 µM | –
8 | COc1cc2c(cc1Cl)NC(NC1CCC1)=NS2(=O)=O | 9.2% | 45.9 | 23.4 µM | 90% | 38.1% | 0.51 µM | –
9 | CC(C)CNC1=NS(=O)(=O)c2cc(F)c(F)cc2N1 | 42.3% | >5.3 | > 30 µM | – | 86.9% | 5.68 µM | –
10 | CC(C)NC1=NS(=O)(=O)c2cc(Cl)c(Cl)cc2N1 | 6.3% | 8.2 | 2.3 µM | 84.9% | 13.2% | 0.28 µM | –
11 | CCNC1=NS(=O)(=O)c2cc(F)c(Cl)cc2N1 | 12.7% | 212 | 42.4 µM | 73.1% | 7.3% | 0.2 µM | –
12 | O=S1(=O)NC(NC2CCC2)=Nc2cc(Cl)c(Br)cc21 | 9.5% | 5.5 | 6.6 µM | – | 57.2% | 1.21 µM | –
13 | COc1cc2c(cc1Cl)NC(NC(C)C)=NS2(=O)=O | 7.7% | 154.2 | 37 µM | 73.8% | 20.6% | 0.24 µM | –
14 | CCCNC1=NS(=O)(=O)c2cc(F)c(NCCC)cc2N1 | – | – | – | – | – | – | 104.1%
15 | O=S1(=O)N=C(NC2CCC2)Nc2cc(NC3CCC3)c(F)cc21 | – | – | – | – | – | – | 88.6%
16 | C=CCNC1=Nc2cc(Cl)c(Cl)cc2S(=O)(=O)N1 | 13.5% | 0.63 | 1.2 µM | – | 68.5% | 1.89 µM | –
17 | COc1ccc2c(c1)S(=O)(=O)NC(NC(C)C)=N2 | 8.5% | 156.6 | – | – | 67.6% | 1.75 µM | –
18 | CCCNC1=NS(=O)(=O)c2cc(F)c(Cl)cc2N1 | 7.5% | 87.1 | 45.3 µM | 92% | 37.6% | 0.52 µM | –
19 | CC(C)NC1=NS(=O)(=O)c2cc(F)ccc2N1 | 3.7% | 56.7 | 43.1 µM | 96.9% | 47.3% | 0.76 µM | –
20 | CCNC1=NS(=O)(=O)c2cc(Cl)c(Cl)cc2N1 | 9.1% | 4 | 1 µM | 83.4% | 8.5% | 0.25 µM | –
21 | CC(C)NC1=NS(=O)(=O)c2cc(Br)c(Cl)cc2N1 | 7.5% | 21.5 | 5.6 µM | 73.3% | 25.7% | 0.26 µM | –
22 | O=S1(=O)NC(NC2CCC2)=Nc2cc(Cl)c(Cl)cc21 | 8.4% | 10.1 | 12.6 µM | – | 58.1% | 1.25 µM | –
23 | CC1=Nc2ccc(Cl)cc2S(=O)(=O)N1 [DIAZOXIDE] | 73.9% | 1 | – | – | 87.5% | – | –
24 | CCNC1=NS(=O)(=O)c2cc(Br)c(Cl)cc2N1 | 7.9% | 12.2 | 3.3 µM | 79.5% | 19.7% | 0.27 µM | –
25 | CC(C)NC1=NS(=O)(=O)c2cc(Cl)ccc2N1 | 4.9% | 49.7 | – | 90.4% | 36.2% | 0.73 µM | –
26 | CCNC1=NS(=O)(=O)c2cc(F)c(F)cc2N1 | 10.5% | 180.3 | 66.7 µM | 94.5% | 22% | 0.37 µM | –
27 | CC(C)NC1=NS(=O)(=O)c2cc(F)c(F)cc2N1 | 6.1% | 341.3 | 102 µM | 81.6% | 22.9% | 0.3 µM | –
28 | CCCNC1=NS(=O)(=O)c2cc(Cl)c(Cl)cc2N1 | 9.9% | 3.4 | 4.7 µM | – | 60.2% | 1.37 µM | –
